The list is not random: actives were taken first. Their share in the collection is about 2.5%.
GalR3 antagonist: human GalR3 antagonism. O60755. HEK293 GalR3-CNG cAMP membrane potential fluorescence; galR3 body fused to GalR1 C-terminus. inhibition, % at 3 µM. 0.44% of 360,000 active. AID 651719;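 active means inhibition above the screen-wide average plus 3 SD, cut at about 13% in these data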;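 further: forskolin and galanin both at EC90 stimulate the cells; cAMP rise reported by CNG channel membrane potential dye signal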
Target sequence (O60755 1-299 limits assumed): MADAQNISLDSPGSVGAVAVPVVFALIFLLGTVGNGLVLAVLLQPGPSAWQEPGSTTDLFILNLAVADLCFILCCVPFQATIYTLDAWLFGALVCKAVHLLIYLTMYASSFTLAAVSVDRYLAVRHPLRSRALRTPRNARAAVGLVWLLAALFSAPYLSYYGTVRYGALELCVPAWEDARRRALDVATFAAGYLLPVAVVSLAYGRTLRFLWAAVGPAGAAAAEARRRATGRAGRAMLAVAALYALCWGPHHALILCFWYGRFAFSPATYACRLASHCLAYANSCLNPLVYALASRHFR
NR2E3 ag-1: agonists of human nuclear receptor NR2E3. inhibition of corepressor binding, % at 4.78 µM. 0.12% of 320,000 active. AID 2300. GST-NR2E3/biotin-RetCOR TR-FRET, 1536-well;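 active means percent inhibition above the cutoff of mean plus 3 SD of all tested compounds, set per screening campaign, cut at about 20% in these data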
Target sequence (Q9Y5X4 whole entry, looked up): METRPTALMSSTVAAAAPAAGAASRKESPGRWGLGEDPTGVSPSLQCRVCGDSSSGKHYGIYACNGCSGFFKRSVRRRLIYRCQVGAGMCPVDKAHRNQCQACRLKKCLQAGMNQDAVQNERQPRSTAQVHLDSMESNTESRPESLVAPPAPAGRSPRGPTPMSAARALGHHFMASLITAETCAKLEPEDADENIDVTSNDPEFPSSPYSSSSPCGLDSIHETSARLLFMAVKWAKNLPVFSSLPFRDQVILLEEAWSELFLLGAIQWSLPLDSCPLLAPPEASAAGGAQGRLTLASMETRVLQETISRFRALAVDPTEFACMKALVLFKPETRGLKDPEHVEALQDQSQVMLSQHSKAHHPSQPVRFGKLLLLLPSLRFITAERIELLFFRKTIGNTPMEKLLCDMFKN
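system = GST-tagged NR2E3 plus biotinylated RetCOR corepressor | input = 1.35 nM GST-NR2E3 | also added = 7 nM biotin-RetCOR | schedule = 5 h incubation at 4 °C | measured by = TR-FRET with europium anti-GST and streptavidin-D2, 340 nm excitation | read-out = percent loss of FRET ratio relative to control wells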
bovine MsrA act: activators of bovine methionine sulfoxide reductase A; 0.3% of 360,000 active; purified bovine MsrA, absorbance read-out; activation, % at 10.6 µM; in the data active means activation above about 7.5%
NR2E3 ag-2: human photoreceptor-specific nuclear receptor agonism; Q9Y5X4; CHO-S Gal4-NCOR/VP16-NR2E3 two-hybrid, luciferase; inhibition of corepressor binding, % at 3.98 µM; 0.35% of 360,000 active; AID 602229;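 active means inhibition above the mean of all tested compounds plus 3 SD, cut at about 70% in these data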;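 further: higher means lower luciferase signal from less NR2E3 corepressor binding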
MsrA inhibitor: bovine MsrA inhibition | purified bovine MsrA, absorbance read-out | inhibition, % at 15.5 µM | 0.75% of 360,000 active | AID 651718; in the data active means inhibition above about 4.5%
NadD block: blocks S. aureus nicotinate mononucleotide adenylyltransferase; purified NadD enzyme, colorimetric absorbance read-out; 0.78% of 360,000 active; inhibition, % at 20 µM; in the data active means inhibition above about 26%
Of the large screens only hits and unclear results are named; the others gave an inactive call; ! = not confirmed by another sample.

Cc1c(Cl)cccc1NS(=O)(=O)c1ccc2c(c1)C1C=CCC1C(c1ccc(C(=O)O)cc1)N2 (stereo unspecified)	NadD block 34 (no result: GalR3 antagonist, MsrA inhibitor)
O=C(CCN1C(=O)/C(=C\c2ccco2)SC1=S)Nc1ccc(C(=O)O)c(O)c1	NadD block 40
COc1ccc2c(c1)C1C=CCC1C(c1cc3c(cc1Br)OCO3)N2 (stereo unspecified)	NadD block 44.4
Cn1c(SCC(=O)Nc2sccc2C(N)=O)nc2ccccc2c1=O	none (no result: NR2E3 ag-1)
Cc1ccc(C)c(NC(=O)C2CC(O)CN2C(=O)Oc2ccccc2)c1 (stereo unspecified)	none
CCn1cnc2c([N+](=O)[O-])c(NS(=O)(=O)c3ccc(C)cc3)ccc21	bovine MsrA act 11.7
O=C(CSc1ccccn1)N/N=C/c1ccccc1[N+](=O)[O-]	none
O=C1OCCN1C(=O)[C@H]1[C@H](c2ccc([N+](=O)[O-])cc2)C(c2ccccc2)=NN1c1ccc(Br)cc1	MsrA inhibitor 4.8 (no result: NR2E3 ag-1)
COc1ccc(Cc2nnc(N=Nc3c(O)[nH]c4ccc(Br)cc34)[nH]c2=O)cc1	NadD block 38
O=C1C(=Cc2cn(-c3ccccc3)nc2-c2ccc(OCc3ccc(Cl)cc3)cc2)SC(=S)N1CCS(=O)(=O)O	NadD block 60 (no result: NR2E3 ag-1)
CCc1ccc(N2CC(C(=O)N(CC)CC(=O)Nc3c(F)cccc3F)CC2=O)cc1 (stereo unspecified)	none (no result: NR2E3 ag-1)
CN(C)C(CNC(=O)CCC(=O)c1ccc(Br)cc1)c1ccccc1 (stereo unspecified)	none
CCc1ccc(/C=C2/SC(=S)N(CCC(=O)Nc3ccc(C(=O)O)cc3)C2=O)cc1	NadD block 40
COc1cccc(-n2c(SCc3cc(=O)oc4cc(O)c(O)cc34)nc3ccccc3c2=O)c1	NadD block 65
CC(=O)N1CCN(CCN2C(C)=CC(=C(C#N)C#N)C=C2C)CC1	none
O=[N+]([O-])c1ccc(S(=O)(=O)N2CCSC2c2ccco2)cc1 (stereo unspecified)	none
CCN1CCN(Cc2ccc(NC(=O)c3cc(NC(=O)C4=NN(c5ccccc5)C(=O)C4)cc(OC)c3)cc2C(F)(F)F)CC1	NadD block 33
COc1ccc(NC(=O)CN(C)C(=O)c2ccc(N3CCCC3)c([N+](=O)[O-])c2)cc1	none
COc1ccc(-c2cc(C3CCN(c4ccc(C(C)=O)cc4[N+](=O)[O-])CC3)[nH]n2)cc1	NR2E3 ag-2 72.8
O=C(N/C(=C\c1ccc([N+](=O)[O-])cc1)C(=O)N1CCOCC1)c1ccccc1	MsrA inhibitor 4.6
COCCn1c(C)cc(/C=N/NC(=O)c2cc3ccccc3cc2O)c1C	NadD block 35 (no result: GalR3 antagonist, MsrA inhibitor)
CCOC(=O)C1=C[C@@H](C(C)(C)C)N(S(=O)(=O)c2ccc([N+](=O)[O-])cc2)[C@H]1c1cccc(Cl)c1	none (no result: NR2E3 ag-1, bovine MsrA act, NR2E3 ag-2, NadD block)
CC(/C=C1\SC(=S)N(CCC(=O)Nc2ccccc2O)C1=O)=C\c1ccccc1	NadD block 34
Cc1cc(C)n(-c2cc(N3CCN(S(=O)(=O)c4ccc(C)c(C)c4)CC3)ccc2[N+](=O)[O-])n1	none
O=C(O)CN1C(=O)/C(=C\c2cc(Br)ccc2OCc2ccc(Cl)cc2Cl)SC1=S	NadD block 36 (no result: GalR3 antagonist, MsrA inhibitor)
C/C(=N\NC(=S)NCc1ccccc1)c1ccc(C(C)(C)C)cc1	none
C/C(=N\NC(=O)c1nnn(-c2nonc2N)c1-c1ccc2c(c1)OCO2)c1cccs1	none
COc1ccc(CC(=O)N(C)Cc2ccc(OC(F)F)cc2)cc1S(=O)(=O)N1CCOCC1	none (no result: NR2E3 ag-1)
N#CCCn1nc(-c2ccccc2)cc1-n1c(C(F)(F)F)nc2ccccc21	none
COc1cccc(/C=N/NC(=O)c2nc(-c3ccccc3)cc(-c3ccccc3)n2)c1O	NadD block 29.2
O=C(c1ccccc1NS(=O)(=O)c1ccc([N+](=O)[O-])cc1[N+](=O)[O-])N1O[C@@H]2C=C[C@H]1C2	MsrA inhibitor 7.2 (no result: NR2E3 ag-1)
CC(C)(C)OC(=O)N1CCCC(C(=O)Nc2cccc(C(=O)NCc3ccccc3)c2)C1 (stereo unspecified)	none (no result: NR2E3 ag-1)
O=C(N/N=C/c1ccccn1)c1ccccc1	none
O=C(Oc1cccc2ccccc12)C1CC1	none
O=C(CSc1nnnn1-c1ccccc1)Nc1nsc(-c2ccccc2)n1	none
CCOc1cc(/C=C2\C(=N)N3N=C(S(C)(=O)=O)SC3=NC2=O)ccc1OCCOc1cccc(OC)c1	NadD block 31
Cn1cc(C(=O)N/N=C/C(Br)=C\c2ccccc2)ccc1=O	MsrA inhibitor 5.4
O=C(CCC(=O)N(Cc1ccco1)C(C(=O)NC1CCCC1)c1ccncc1)Nc1cccnc1 (stereo unspecified)	none
FC(F)(F)c1ccc(/C=N/NC(=S)NC2CCCCC2)cc1	none
Cc1cccc(Nc2nc(N)c(C#N)c(CC#N)c2C#N)c1	MsrA inhibitor 4.6
Cc1ccc(-n2nc3c(c2NC(=O)c2ccc4c(c2)OCO4)CSC3)cc1	none
COc1ccc(C(=O)c2ccc(N3CCOCC3)c([N+](=O)[O-])c2)cc1	MsrA inhibitor 4.6
O=C(Nc1cccc(Cl)c1)N1CCN(Cc2ccccc2)CC1	none
N=C1/C(=C/c2ccc(OCc3ccccc3F)cc2)C(=O)N=C2SC(CC(=O)N3CCOCC3)=NN12	NadD block 33
O=C(/C=C/c1ccc(Br)cc1)c1ccc(NC2=NCCCS2)cc1	MsrA inhibitor 4.8
O=[N+]([O-])c1cc(Cl)ccc1Nc1ccccc1	none (no result: GalR3 antagonist, MsrA inhibitor)
CC(=O)N1CCN(C(=O)c2cccc(S(=O)(=O)N3CCN(c4ccccc4)CC3)c2)CC1	none
O=C(Cn1cnc2ccccc2c1=O)Nc1nnc(C2CC2)s1	none
Cn1cccc1-c1nc2ccc(NC(=O)c3ccco3)cc2[nH]1	MsrA inhibitor 7.3
Cc1ccc(/C=C/c2nnc(-c3cccs3)o2)cc1	none
CN(CCO)CC(O)CN(c1ccccc1)c1ccccc1 (stereo unspecified)	none
CCNC(=O)CSc1nc2sccc2c(=O)n1-c1ccccc1	none
CN(CC(=O)N1CCOCC1)S(=O)(=O)c1ccc2ccccc2c1	none
COc1ccc(NC(=O)CN2C(=O)/C(=C3\SC(=S)N(C4CCS(=O)(=O)C4)C3=O)c3ccccc32)cc1 (stereo unspecified)	NadD block 32.0
CCCCNC(=O)CC1Nc2ccccc2NC1=O (stereo unspecified)	none
CSc1ccc(CN(C)C(=O)c2cccc(S(=O)(=O)N3CCN(Cc4ccccc4)CC3)c2)cc1	NR2E3 ag-2 71
CCC(C(N)=O)N1C(=O)C2C3CCC(C3)C2C1=O (stereo unspecified)	none (no result: NR2E3 ag-1)
CN(C)S(=O)(=O)c1ccc2c(c1)nc(CCC(=O)Nc1ccc3c(c1)OCO3)n2C	none
CCN1CCN(Cc2ccc(NC(=O)c3ccc(C)c(NC(=O)C4=NN(c5ccccc5)C(=O)C4)c3)cc2C(F)(F)F)CC1	NadD block 40!
Cc1cc(C)c2cc(CN(Cc3ccco3)C(=O)NCc3ccccc3)c(=O)[nH]c2c1	GalR3 antagonist 14.4
O=[N+]([O-])c1ccc(C=Nc2ccc(Cl)c([N+](=O)[O-])c2)s1	MsrA inhibitor 5.1 (no result: NR2E3 ag-1)

Assay outcomes from PubChem.
